Test results taken from ChEMBL document CHEMBL5321273, “Bicyclic Peptide Library Screening for the Identification of Gαi Protein Modulators” (J Med Chem, 2023).
pIC50, pKd: −log10 of the molar value. Calls of active or inactive are those of the source. The rule behind the calls is not given here.

What was measured:
NG108-15 [1] = test: Modulation of Galphai in forskolin/DADLE-stimulated NG108-15 cell membrane expressing human beta2-AR co-expressing mu-opioid receptor assessed as increase in cAMP level at 10 uM relative to control; assay type: cell membranes
Procedure, shortened: (§1)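 Cell-free AC assay on membranes from NG108–15 hybrid cells stably expressing human β2-AR; peptides 10 μM; cAMP production stimulated with Fsk or Fsk + DADLE; read by ELISA; values as percent of untreated control; n = 3, SD.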

HeLa [2] = test: Modulation of Galphai in human HeLa cells assessed as hetero-trimer reassociation by measuring effect on phosphorylated Akt level at 2.5 uM incubated for 30 mins by immunoblotting analysis; assay type: cell-based
HeLa [3] = test: Modulation of Galphai in human HeLa cells assessed as hetero-trimer reassociation by measuring decrease in free Galphai monomer level at 2.5 uM incubated for 30 mins by BRET analysis; assay type: cell-based; settings: filed as modulator
Procedure, shortened: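 Gβγ release BRET: HeLa cells transfected with Venus-Gβ, Gγ and Rluc8-Gαi (500 ng each); peptide 2.5 μM 30 min RT; CTZ 10 μM added; BRET ratio from emission scan, AUC normalized to no-peptide; n = 3, S.E.M.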

HeLa [4] = test: Cytotoxicity against human HeLa cells assessed as reduction in cell viability upto 80 uM incubated for overnight by MTT assay; assay type: toxicity, cell-based
[5] = Modulation of Galphai in human HeLa cells assessed as increase in cAMP level incubated for 30 mins followed by forskolin stimulation measured after 30 mins by TR-FRET analysis; assay type: cell-based; settings: 0.5 h
Procedure, shortened: (§2)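 Endpoint intracellular cAMP by TR-FRET (LANCE Ultra cAMP kit) in HeLa cells incubated with a range of peptide concentrations, then Fsk-stimulated or unstimulated; cAMP quantified against a cAMP standard curve.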

NG108-15 [6] = test: Modulation of Galphai in forskolin-stimulated NG108-15 cell membrane expressing human beta2-AR co-expressing […] receptor assessed as increase in cAMP level at 10 uM relative to control; assay type: cell membranes; procedure, shortened: as §1
HeLa [7] = test: Modulation of Galphai in human HeLa cells assessed as increase in cAMP level at 2.5 uM incubated for 30 mins followed by forskolin stimulation measured after 30 mins by TR-FRET analysis relative to control; assay type: cell-based; settings: filed as modulator, time 60.0 min; procedure, shortened: as §2
HeLa [8] = test: Modulation of Galphai in isoproterenol-stimulated human HeLa cells assessed as effect on cAMP level at 2.5 to 5 uM incubated for 30 mins by BRET analysis relative to control; assay type: cell-based; settings: dose 2.5-5 µM
Procedure, shortened: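 CAMYEL BRET in HeLa cells transfected with β2-AR plus modified CAMYEL; peptide (10, 5, 2.5 μM final) 30 min RT in pH 8.0 assay buffer; IBMX 100 μM + CTZ 10 μM, 7 min read; isoproterenol added, BRET 15 min; AUC normalized to untreated; triplicates.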

HeLa [9] = test: Modulation of Galphai in human HeLa cells assessed as hetero-trimer reassociation by measuring effect on phosphorylated ERK level at 2.5 uM incubated for 30 mins by immunoblotting analysis; assay type: cell-based
HeLa [10] = test: Modulation of Galphai in human HeLa cells assessed as hetero-trimer reassociation by measuring decrease in free G-beta/gamma dimer level at 2.5 uM incubated for 30 mins by BRET analysis; assay type: cell-based; settings: filed as modulator
Procedure, shortened: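 Free Gβγ BRET using Rluc-fused GRK3ct as biosensor in HeLa cells; 30 min incubation with 2.5 μM peptide or none; BRET signal normalized to untreated; n = 3, S.E.M., one-way ANOVA.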

HeLa [11] = test: Modulation of Galphai in human HeLa cells assessed as hetero-trimer reassociation by measuring effect on total Akt level at 2.5 uM incubated for 30 mins by immunoblotting analysis; assay type: cell-based
[12] = biological target: T1, Guanine nucleotide-binding protein G(i) subunit alpha-1 (Homo sapiens, UniProt P63096); test: Binding affinity to N-terminal 6His-tagged GDP-bound Galphai1 (unknown origin) expressed in Escherichia coli BL21 (DE3) assessed as dissociation constant by SPR analysis
T1 sequence (P63096 whole entry): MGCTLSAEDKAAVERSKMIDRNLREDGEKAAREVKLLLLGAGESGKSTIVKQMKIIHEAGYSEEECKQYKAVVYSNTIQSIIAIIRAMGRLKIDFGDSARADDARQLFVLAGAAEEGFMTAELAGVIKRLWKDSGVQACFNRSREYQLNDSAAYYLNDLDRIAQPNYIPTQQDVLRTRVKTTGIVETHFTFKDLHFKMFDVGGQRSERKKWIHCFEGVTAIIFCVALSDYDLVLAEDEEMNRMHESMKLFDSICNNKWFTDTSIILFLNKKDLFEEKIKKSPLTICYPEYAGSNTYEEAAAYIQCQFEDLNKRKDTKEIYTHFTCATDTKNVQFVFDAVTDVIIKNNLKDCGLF
Procedure, shortened: (§3)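 SPR: Gαi1 loaded with GDP or GMPPNP immobilized on sensor chip by amine coupling; peptides flowed over at varying concentrations; KD determined. Reverse orientation (peptide immobilized, protein flowed) also run.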

HeLa [13] = test: Modulation of Galphai in forskolin-stimulated human HeLa cells assessed as adenylyl cyclase mediated increase in cAMP level at 2.5 uM incubated for 30 mins by BRET analysis relative to control; assay type: cell-based
Procedure, shortened: (§4)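 HeLa cells in DMEM/10% FBS transfected with Gαi(C351I) or pcDNA plus modified CAMYEL cAMP BRET sensor; replated 40K/well; peptide (10, 5, 2.5 μM final, assay buffer pH 8.0) 30 min RT; 100 μM IBMX + 10 μM CTZ added, luminescence 7 min; then Fsk, BRET 15 min; AUC normalized to no-peptide; triplicates.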

HeLa [14] = test: Modulation of Galphai in human HeLa cells assessed as hetero-trimer reassociation by measuring effect on total ERK level at 2.5 uM incubated for 30 mins by immunoblotting analysis; assay type: cell-based
[15] = Stability in human plasma at 1 mM measured upto 180 mins by HPLC analysis; assay type: ADME, cell-free; settings: 3 h, 1000 µM
HeLa [16] = test: Modulation of Galphai in forskolin-stimulated human HeLa cells assessed as adenylyl cyclase mediated decrease in cAMP level at 2.5 to 10 uM incubated for 30 mins by BRET analysis relative to control; assay type: cell-based; settings: dose 2.5-10 µM; procedure, shortened: as §4
[17] = biological target: T1, Guanine nucleotide-binding protein G(i) subunit alpha-1; test: Binding affinity to N-terminal 6His-tagged GMPPNP-bound Galphai1 (unknown origin) expressed in Escherichia coli BL21 (DE3) assessed as dissociation constant by SPR analysis; procedure, shortened: as §3
NG108-15 [18] = test: Modulation of Galphai in DADLE/forskolin-stimulated NG108-15 cell membrane expressing human beta2-AR co-expressing […] receptor assessed as decrease in cAMP level at 10 uM relative to control; assay type: cell membranes; design: scale not given: the % may be the effect or the level left; procedure, shortened: as §1

For `CC[C@H](C)[C@@H]1NC(=O)[C@@H](Cc2cccc3ccccc23)NC(=O)c2cc3cc(c2)C(=O)NC[C@@H](C(=O)N[C@@H](CCCCN)C(N)=O)NC(=O)[C@@H](C)NC(=O)[C@@H](Cc2ccccc2)NC(=O)[C@H](CCCNC(=N)N)NC(=O)[C@H](C)NC(=O)[C@@H](CCCNC3=O)NC(=O)[C@@H](C(C)C)NC(=O)[C@@H](Cc2ccccc2)NC1=O`, the Activity (NG108-15 [1]; in the assay text read “delta-opioid receptor” for “mu-opioid receptor”) was 30%, the Activity (HeLa [2]) was “inactive” and the Activity (HeLa [3]) was “Active”. The Activity (HeLa [4]) was “Non-Toxic”, the pIC50 [5] was 5.16 and the Activity (NG108-15 [6]) was 30%. The Activity (HeLa [7]) was “Active”, the Activity (HeLa [8]) was “inactive” and the Activity (HeLa [9]) was “inactive”. For the same compound, the Activity (HeLa [10]) was “Active”, the Activity (HeLa [11]) was “inactive” and the pKd [12] was 4.59. For the same compound, the Activity (HeLa [13]) was 10%, the Activity (HeLa [14]) was “inactive” and the Stability [15] was “Stable”.
For `N=C(N)NCCC[C@@H]1NC(=O)CNC(=O)[C@H](CO)NC(=O)c2cc3cc(c2)C(=O)NC[C@@H](C(=O)N[C@@H](CCCCN)C(N)=O)NC(=O)[C@@H](Cc2cccc4ccccc24)NC(=O)[C@H](Cc2ccc(O)cc2)NC(=O)[C@@H](CCCCN)NC(=O)[C@@H](Cc2cccc4ccccc24)NC(=O)[C@H](CCCNC3=O)NC1=O`, the Activity (HeLa [16]; filed as modulator) was “Active”, the Activity (HeLa [4]) was “Non-Toxic” and the pKd [12] was 4.61.
In the case of `NCCCC[C@H](NC(=O)[C@@H]1CNC(=O)c2cc3cc(c2)C(=O)N[C@H](Cc2cccc4ccccc24)C(=O)N[C@H](Cc2ccccc2)C(=O)N2CCC[C@@H]2C(=O)N[C@@H](CCCNC3=O)C(=O)N2CCC[C@@H]2C(=O)N[C@H](CCCCN)C(=O)N2CCC[C@@H]2C(=O)N[C@@H](Cc2ccc(O)cc2)C(=O)N1)C(N)=O`, the pKd [17] was 6.15, the Activity (HeLa [16]; filed as modulator) was “Active” and the Activity (NG108-15 [18]; filed as modulator) was 40%. For the same compound, the Activity (HeLa [4]) was “Non-Toxic”, the Activity (HeLa [8]) was “inactive” and the pKd [12] was 5.30.
For `CC[C@H](C)[C@@H]1NC(=O)c2cc3cc(c2)C(=O)NC[C@@H](C(=O)N[C@@H](CCCCN)C(N)=O)NC(=O)[C@H](Cc2c[nH]c4ccccc24)NC(=O)[C@@H](Cc2ccc4ccccc4c2)NC(=O)[C@@H](C(C)C)NC(=O)[C@H](CCCNC3=O)NC(=O)[C@@H](CC(N)=O)NC(=O)[C@@H](CC(C)C)NC1=O`, the Activity (NG108-15 [1]) was “inactive”, the Activity (HeLa [16]) was “inactive” and the Activity (NG108-15 [18]) was “inactive”. The Activity (HeLa [4]) was “Non-Toxic”, the Activity (NG108-15 [6]) was “inactive” and the Activity [12] was “inactive”. For the same compound, the Activity (HeLa [13]) was “inactive”.
